# Laboratory results published in ChEMBL document CHEMBL1828630, “Design, synthesis and vasorelaxant evaluation of novel coumarin-pyrimidine hybrids” (Bioorg Med Chem, 2011).
# pIC50: −log10 of the molar value.
# System: Aorta
# Test: Vasorelaxant activity in Wistar rat thoracic aortic ring assessed as inhibition of norepinephrine hydrochloride-induced contraction treated after noradrenaline challenge
# Assay type: functional, tissue-based
# Conditions: not given; call rule not given here
# Summary of the method: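 Aortic ring preparations held under resting tension below 2 g and allowed to stabilise for 2 h. Contraction to norepinephrine hydrochloride (10^-6 M) was recorded before and after exposure to increasing concentrations of test compound. Tension was measured isometrically. Compounds were taken from 0.01 M DMSO stocks, and DMSO-alone controls were run at matching concentrations. Activity was reported as IC50.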
row,IC50,SMILES
1,Not Active,Cc1cc(-c2ccccc2)nc(Nc2ccc3oc(=O)ccc3c2)n1
2,Not Active,COc1ccc2ccc(=O)oc2c1C(=O)/C=C/c1ccc(C)cc1
3,Not Active,COc1ccc2ccc(=O)oc2c1-c1cc(-c2ccc([N+](=O)[O-])cc2)nc(N)n1

# Same assay, conditions: Rattus norvegicus, Wistar, Aorta; read-out: IC50
row,SMILES,pIC50
1,COc1ccc2ccc(=O)oc2c1C(C)=O,3.32
2,Nc1ccc2oc(=O)ccc2c1,3.27
3,Cc1cc(=O)[nH]c(Nc2ccc3oc(=O)ccc3c2)n1,3.15
4,CCN(CC)c1cc(C)nc(Nc2ccc3oc(=O)ccc3c2)n1,3.31
5,Cc1cc(C)nc(Nc2ccc3oc(=O)ccc3c2)n1,3.39
6,Cc1nc(Nc2ccc3oc(=O)ccc3c2)nc(Cl)c1CCCl,3.15
7,N/C(=N/O)c1c(-c2ccccc2)nc(Nc2ccc3oc(=O)ccc3c2)[nH]c1=O,3.33
8,COc1ccc2ccc(=O)oc2c1C(=O)/C=C/c1ccccc1,3.28
9,COc1ccc2ccc(=O)oc2c1-c1cc(-c2ccc(C)o2)nc(N)n1,2.91
10,COc1ccc2ccc(=O)oc2c1-c1cc(-c2ccccc2)nc(N)n1,3.10
11,COc1ccc2ccc(=O)oc2c1-c1cc(-c2ccc(C(F)(F)F)cc2)nc(N)n1,2.97

# Now from value to molecule:
row,pIC50,SMILES
1,3.38,CCN(CC)c1ccc(-c2nc(Nc3ccc4oc(=O)ccc4c3)[nH]c(=O)c2C#N)cc1
2,3.38,N=C(N)Nc1ccc2oc(=O)ccc2c1
3,3.33,Cc1cc(Cl)nc(Nc2ccc3oc(=O)ccc3c2)n1
4,3.09,O=c1cc(O)nc(Nc2ccc3oc(=O)ccc3c2)[nH]1
5,3.34,O=c1ccc2cc(Nc3nc(Cl)cc(Cl)n3)ccc2o1
6,3.23,N#Cc1c(N)nc(Nc2ccc3oc(=O)ccc3c2)nc1-c1ccccc1
7,3.33,N/C(=N/O)c1c(N)nc(Nc2ccc3oc(=O)ccc3c2)nc1-c1ccccc1
8,3.26,N#Cc1c(-c2ccccc2)nc(Nc2ccc3oc(=O)ccc3c2)[nH]c1=O
9,3.25,COc1ccc2ccc(=O)oc2c1C(=O)/C=C/c1ccc(C)o1
10,3.43,COc1ccc2ccc(=O)oc2c1C(=O)/C=C/c1cccs1
11,3.43,COc1ccc2ccc(=O)oc2c1C(=O)/C=C/c1ccc(C(F)(F)F)cc1
12,3.15,COc1ccc2ccc(=O)oc2c1C(=O)/C=C/c1ccc(SC)cc1
13,3.15,COc1ccc2ccc(=O)oc2c1C(=O)/C=C/c1ccc([N+](=O)[O-])cc1
14,3.19,COc1ccc2ccc(=O)oc2c1-c1cc(-c2cccs2)nc(N)n1
15,3.03,COc1ccc2ccc(=O)oc2c1-c1cc(-c2ccc(C)cc2)nc(N)n1
16,2.94,COc1ccc2ccc(=O)oc2c1-c1cc(-c2ccc(SC)cc2)nc(N)n1
17,3.31,COc1cc2nc(N3CCN(C(=O)c4ccco4)CC3)nc(N)c2cc1OC [PRAZOSIN]

# Same assay, conditions: Rattus norvegicus, Wistar, Aorta; read-out: pIC50 (converted)
row,IC50 [µM],SMILES
1,1250,COc1ccc2ccc(=O)oc2c1-c1cc(-c2ccccc2)nc(N)n1
2,1070,COc1ccc2ccc(=O)oc2c1-c1cc(-c2ccc(C)cc2)nc(N)n1
3,876,COc1ccc2ccc(=O)oc2c1-c1cc(-c2ccc(SC)cc2)nc(N)n1
